Tests used:
Format in all cases: cell-based
[1] = target: Probable G-protein coupled receptor 34 (Mus musculus) (UniProt Q9R1K6); assay: Intrinsic activity at mouse GPR34 expressed in HEK293 cells co-transfected with AP-TGFalpha/chimeric […] assessed as induction of ectodomain shedding of membrane bound AP-TGFalpha after 1 hr relative to O-(Hydroxy(((2R,3R)-2-(((3-(2-((3-phenoxybenzyl)oxy)phenyl)- propanoyl)oxy)methyl)tetrahydro-2H-pyran-3-yl)oxy)phosphoryl)- L-serine
Summary of the method: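 Relative intrinsic activity (RIA) was Emax/EC50 relative to that of a positive control agonist, whose RIA is defined as 1. Emax and EC50 came from sigmoid fits of receptor-specific AP-TGFα release in the HEK293A shedding assay, with human GPR34 for line 5 and mouse GPR34 for line 6, after 1 h at 37 °C.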

[2] = target: Probable G-protein coupled receptor 34 (Mus musculus, UniProt Q9R1K6); assay: Agonist activity at mouse GPR34 expressed in HEK293 cells co-transfected with AP-TGFalpha/chimeric Galphaq/i1 assessed as induction of ectodomain shedding of membrane bound AP-TGFalpha after 1 hr
Sequence of Probable G-protein coupled receptor 34 (Mus musculus, UniProt Q9R1K6) (Q9R1K6 whole entry, the tested form may be a part): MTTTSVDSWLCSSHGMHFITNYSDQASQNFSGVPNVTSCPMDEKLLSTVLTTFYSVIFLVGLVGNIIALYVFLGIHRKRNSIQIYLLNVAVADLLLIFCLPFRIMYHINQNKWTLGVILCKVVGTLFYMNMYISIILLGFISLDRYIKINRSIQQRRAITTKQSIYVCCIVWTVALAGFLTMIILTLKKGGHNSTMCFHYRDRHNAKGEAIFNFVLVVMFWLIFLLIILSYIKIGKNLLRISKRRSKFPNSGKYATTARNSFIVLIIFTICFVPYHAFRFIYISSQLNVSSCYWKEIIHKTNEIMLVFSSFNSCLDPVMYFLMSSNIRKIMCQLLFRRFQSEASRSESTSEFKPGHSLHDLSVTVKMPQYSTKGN
Summary of the method: (§1)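 HEK293A cells transiently co-transfected with AP-TGFα, chimeric Gαq/i1 and GPR34 (human for line 1, mouse for line 3) or empty vector (mock). After 24 h, cells were suspended in HBSS with 5 mM HEPES pH 7.4 and preincubated 30 min with 10 μM (final) Ki16425. Compounds in HBSS with 0.01% fatty acid-free BSA were added for 1 h at 37 °C. AP activity in medium and on cells was read as OD405 with p-NPP after 1 h at room temperature.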

[3] = target: Probable G-protein coupled receptor 34 (Mus musculus) (UniProt Q9R1K6); assay: Agonist activity at mouse GPR34 expressed in HEK293 cells co-transfected with AP-TGFalpha/chimeric Galphaq/i1 assessed as induction of ectodomain shedding of membrane bound AP-TGFalpha after 1 hr relative to control
Summary of the method: (§2)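 Same AP-TGFα shedding set-up in HEK293A (human GPR34 for line 2, mouse for line 4). Release was the %AP-TGFα in medium minus vehicle, then minus the mock-transfected response. Emax (% AP-TGFα release) and LogEC50 came from four-parameter sigmoid fits of plateau or semiplateau curves, as mean ± SEM of n independent experiments.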

[4] = target: T1, Probable G-protein coupled receptor 34 (Homo sapiens, UniProt Q9UPC5); assay: Agonist activity at human GPR34 expressed in HEK293 cells co-transfected with AP-TGFalpha/chimeric Galphaq/i1 assessed as induction of AP-TGFalpha release after 1 hr relative to control; summary of the method: as §2
T1 sequence (Q9UPC5 whole entry): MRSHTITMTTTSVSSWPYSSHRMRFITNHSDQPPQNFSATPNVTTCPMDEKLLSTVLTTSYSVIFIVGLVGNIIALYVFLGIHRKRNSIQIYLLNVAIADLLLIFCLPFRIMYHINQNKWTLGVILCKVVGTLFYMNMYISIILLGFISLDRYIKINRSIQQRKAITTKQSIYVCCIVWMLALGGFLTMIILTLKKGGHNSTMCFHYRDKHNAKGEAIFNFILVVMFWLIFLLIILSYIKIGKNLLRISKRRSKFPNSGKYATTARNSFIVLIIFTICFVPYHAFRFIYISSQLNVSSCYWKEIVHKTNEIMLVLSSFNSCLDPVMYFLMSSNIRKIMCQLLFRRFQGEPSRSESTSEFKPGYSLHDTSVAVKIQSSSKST

[5] = target: T1, Probable G-protein coupled receptor 34; assay: Agonist activity at human GPR34 expressed in HEK293 cells co-transfected with AP-TGFalpha/chimeric Galphaq/i1 assessed as induction of AP-TGFalpha release after 1 hr; summary of the method: as §1
[6] = target: T1, Probable G-protein coupled receptor 34; assay: Intrinsic activity at human GPR34 expressed in HEK293 cells co-transfected with AP-TGFalpha/chimeric Galphaq/i1 assessed as induction of AP-TGFalpha release after 1 hr relative to O-(Hydroxy(((2R,3R)-2-(((3-(2-((3-phenoxybenzyl)oxy)phenyl)- propanoyl)oxy)methyl)tetrahydro-2H-pyran-3-yl)oxy)phosphoryl)- L-serine

Sequence of Probable G-protein coupled receptor 34 (Mus musculus) (Q9R1K6 whole entry, the tested form may be a part): as the sequence (Q9R1K6 whole entry, the tested form may be a part) above

Structure (SMILES) | Intrinsic activity [1] | EC50 [2] [nM] | Emax [3] [%] | Emax [4] [%] | EC50 ([5]; read-out: EC50) [nM] | Intrinsic activity [6] | EC50 ([5]; read-out: pEC50 (converted)) [nM]
COc1ccc(Oc2cccc(COc3ccccc3CCC(=O)OCCCOP(=O)(O)OC[C@H](N)C(=O)O)c2)cc1 | 0.28 | 260 | 16.6 | – | – | – | –
N#Cc1ccc(Oc2cccc(COc3ccccc3CCC(=O)OCCCOP(=O)(O)OC[C@H](N)C(=O)O)c2)cc1 | 0.041 | 2000 | 18.3 | – | – | – | –
CC(C)(C)c1cccc(Oc2cccc(COc3ccccc3CCC(=O)OCCCOP(=O)(O)OC[C@H](N)C(=O)O)c2)c1 | 0.39 | 210 | 19.9 | – | – | – | –
N[C@@H](COP(=O)(O)OCCCOC(=O)CCc1ccccc1OCc1cccc(Oc2ccc(Cl)c(Cl)c2)c1)C(=O)O | 0.71 | 110 | 18 | – | – | – | –
CC(C)(C)c1cccc(-c2ccc(Oc3cccc(COc4ccccc4CCC(=O)OCCCOP(=O)(O)OC[C@H](N)C(=O)O)c3)cc2)c1 | 7.7 | 14 | 15.9 | 18.8 | 15 | 8.6 | –
CC(C)(C)c1ccc(Oc2cccc(COc3ccccc3CCC(=O)OCCCOP(=O)(O)OC[C@H](N)C(=O)O)c2)cc1 | 0.079 | 900 | 16.9 | 28.2 | 300 | 0.7 | –
Cc1ccccc1Oc1cccc(COc2ccccc2CCC(=O)OCCCOP(=O)(O)OC[C@H](N)C(=O)O)c1 | 0.28 | 650 | 20.3 | 22 | 180 | 1.2 | –
Cc1ccccc1-c1ccc(Oc2cccc(COc3ccccc3CCC(=O)OCCCOP(=O)(O)OC[C@H](N)C(=O)O)c2)cc1 | 0.94 | 78 | 13.4 | – | – | – | –
N[C@@H](COP(=O)(O)OCCCOC(=O)CCc1ccccc1OCc1cccc(OCc2ccccc2)c1)C(=O)O | – | > 3000 | – | – | – | – | –
N[C@@H](COP(=O)(O)OCCCOC(=O)CCc1ccccc1OCc1cccc(Oc2ccccc2)c1)C(=O)O | 0.48 | 220 | 19.4 | 21.7 | 90 | 1.7 | 95.5
CCCCCCCCCCCOc1ccccc1CCC(=O)OCCCOP(=O)(O)OC[C@H](N)C(=O)O | 0.04 | 1600 | 14.6 | – | – | – | –
Cc1cccc(Oc2cccc(COc3ccccc3CCC(=O)OCCCOP(=O)(O)OC[C@H](N)C(=O)O)c2)c1 | 0.29 | 550 | 21.3 | 24.2 | 230 | 1.2 | –
N[C@@H](COP(=O)(O)OCCCOC(=O)CCc1ccccc1OCc1cccc(Oc2ccc(Cl)cc2)c1)C(=O)O | 0.76 | 120 | 17.8 | – | – | – | –
N[C@@H](COP(=O)(O)OCCCOC(=O)CCc1ccccc1OCc1cccc(OC2CCCCC2)c1)C(=O)O | 0.11 | 800 | 18.8 | – | – | – | –
N[C@@H](COP(=O)(O)OCCCOC(=O)CCc1ccccc1OCc1cccc(Oc2cccc(Cl)c2)c1)C(=O)O | 0.53 | 170 | 17.1 | – | – | – | –
CC(C)(C)c1ccccc1Oc1cccc(COc2ccccc2CCC(=O)OCCCOP(=O)(O)OC[C@H](N)C(=O)O)c1 | – | > 3000 | – | – | – | – | –
N[C@@H](COP(=O)(O)OCCCOC(=O)CCc1ccccc1OCc1cccc(Oc2ccc(I)cc2)c1)C(=O)O | 0.82 | 100 | 19.1 | – | – | – | –
N[C@@H](COP(=O)(O)OCCCOC(=O)CCc1ccccc1OCc1cccc(Oc2ccc(-c3ccc(-c4ccccc4)cc3)cc2)c1)C(=O)O | 4.3 | 18 | 11.6 | 17 | 41 | 3.2 | –

Structure (SMILES) | Intrinsic activity [1] | EC50 [2] [nM] | Emax [3] [%] | Emax [4] [%] | EC50 ([5]; read-out: EC50) [nM] | Intrinsic activity [6] | EC50 ([5]; read-out: pEC50 (converted)) [nM]
Cc1ccc(Oc2cccc(COc3ccccc3CCC(=O)OCCCOP(=O)(O)OC[C@H](N)C(=O)O)c2)cc1 | 3.7 | 39 | 18.2 | 22.1 | 27 | 9.8 | –
N[C@@H](COP(=O)(O)OCCCOC(=O)CCc1ccccc1OCc1cccc(Oc2ccccc2Cl)c1)C(=O)O | 0.069 | 1200 | 19.8 | – | – | – | –
N[C@@H](COP(=O)(O)O[C@@H]1CCCO[C@@H]1COC(=O)CCc1ccccc1OCc1cccc(Oc2ccccc2)c1)C(=O)O | 1 | 180 | 21.3 | 25.6 | 150 | 1 | –
CCCCCCOc1ccc(-c2ccc(Oc3cccc(COc4ccccc4CCC(=O)OCCCOP(=O)(O)OC[C@H](N)C(=O)O)c3)cc2)cc1 | 3.4 | 49 | 17.4 | – | – | – | –
N[C@@H](COP(=O)(O)OCCCOC(=O)CCc1ccccc1OCc1cccc(Cc2ccccc2)c1)C(=O)O | 0.077 | 1300 | 14.5 | – | – | – | –
CCCCCCCC/C=C\CCCCCCCC(=O)OCCCOP(=O)(O)OC[C@H](N)C(=O)O | – | > 3000 | – | – | – | – | –
CCCCCCCC/C=C\CCCCCCCC(=O)OC[C@@H](O)COP(=O)(O)OC[C@H](N)C(=O)O | 0.26 | – | 14 | – | – | – | –
N[C@@H](COP(=O)(O)OCCCOC(=O)CCc1ccccc1OCCCCOc1ccccc1)C(=O)O | 0.033 | 1700 | 6.1 | – | – | – | –
N[C@@H](COP(=O)(O)OCCCOC(=O)CCc1ccccc1OCc1cccc(-c2ccccc2)c1)C(=O)O | – | > 3000 | – | – | – | – | –
Nc1ccc(Oc2cccc(COc3ccccc3CCC(=O)OCCCOP(=O)(O)OC[C@H](N)C(=O)O)c2)cc1 | 0.089 | 2700 | 21.3 | – | – | – | –
CCc1ccc(Oc2cccc(COc3ccccc3CCC(=O)OCCCOP(=O)(O)OC[C@H](N)C(=O)O)c2)cc1 | 0.42 | 180 | 19.3 | – | – | – | –
CCCCCCOCC#CCOc1ccccc1CCC(=O)OCCCOP(=O)(O)OC[C@H](N)C(=O)O | – | > 3000 | – | – | – | – | –
N[C@@H](COP(=O)(O)OCCCOC(=O)CCc1ccccc1OCc1cccc(Oc2ccc(F)cc2)c1)C(=O)O | 0.66 | 120 | 18.7 | – | – | – | –
CCCCCCOc1cccc(COc2ccccc2CCC(=O)OCCCOP(=O)(O)OC[C@H](N)C(=O)O)c1 | – | > 3000 | – | – | – | – | –
CC(C)(C)c1ccc(-c2ccc(Oc3cccc(COc4ccccc4CCC(=O)OCCCOP(=O)(O)OC[C@H](N)C(=O)O)c3)cc2)cc1 | 21 | 7.9 | 16.5 | – | – | – | –
N[C@@H](COP(=O)(O)OCCCOC(=O)CCc1ccccc1OCCCCCCOc1ccccc1)C(=O)O | 0.071 | 1200 | 20.7 | – | – | – | –
N[C@@H](COP(=O)(O)OCCCOC(=O)CCc1ccccc1OCc1cccc(Oc2ccc(-c3ccccc3)cc2)c1)C(=O)O | 2.2 | 45 | 17.8 | 23 | 78 | 2.1 | –
N[C@@H](COP(=O)(O)OCCCOC(=O)CCc1ccccc1OCc1cccc(Oc2ccc(Br)cc2)c1)C(=O)O | 0.97 | 82 | 17.7 | – | – | – | –

Reference: ChEMBL document CHEMBL4011662 (J Med Chem, 2017)
